Only a selection was taken, and hits are over-represented in it overall.
FXN GAA850 act – frataxin GAA850 promoter activation | activation, % at 6 µM | HEK293 lucGAA850 FXN promoter luciferase reporter, 24 h; percent of 10 µM SAHA response | hit rate 0.56% among 360,000 | AID 540364;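 active = activation above the average of all compounds screened plus 3 SD, cutoff fixed separately per campaign, cut at about 7.5% in these data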;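 also: 0% = DMSO wells and 100% = 10 µM SAHA wells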
UPR CHOP act – apoptotic UPR (CHOP) activation; activation, % at 10 µM; CHO-CHOP luciferase reporter, luminescence; percent of tunicamycin response over DMSO baseline; hit rate 0.34% among 330,000;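 active = at 10 µM dose, activation of 40% or more, normalized to positive control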;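 also: 100% = tunicamycin at 10 µg/mL and 0% = DMSO alone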
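System: CHO-CHOP luciferase reporter cell line; amount: 500 cells/well; buffer or medium: F12 medium containing 10% fetal bovine serum; incubation: 6 h compound exposure at 37 °C after overnight seeding; measured by: luciferase luminescence after 10 min with Steady-Glo reagent; evaluation: % reporter activation, DMSO baseline versus tunicamycin full activation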
CHOP inh – inhibitors of CHOP induction in ER stress response. hit rate 3.8% among 220,000. CHO-K1 CHOP-promoter luciferase, tunicamycin-induced, 15-18 h. AID 2732. inhibition, % at 10 µM;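 active = compounds that reduced the stress-induced luciferase reporter signal by more than about 70% of percent inhibition, limit read from the data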;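 also: 0% = tunicamycin plus vehicle and 100% = wells without tunicamycin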
XBP1 UPR activ – activators of adaptive arm of unfolded protein response (XBP1). activation, % at 20 µM. hit rate 0.33% among 330,000. CHO-XBP1 luciferase reporter, IRE1-XBP1 UPR activation, luminescence; percent of tunicamycin response, DMSO as zero;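 active = versus positive control, 20 µM dose yields 30% or more activation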;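 also: 100% = tunicamycin at 10 µg/mL and 0% = DMSO only wells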
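assay system = CHO-XBP1 luciferase reporter cells | amount = 1000 cells/well | buffer or medium = F12 plus 10% FBS | compound dosing = single point, 20 µM final compound, 1% DMSO | incubation = 16-18 h cell attachment at 37 °C, then 6 h compound exposure | detection = Steady-Glo luminescence read | controls = tunicamycin 10 µg/mL and vehicle-only wells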
Numbers without * were called inactive; · = no result shown; ! = a repeat was not active.

SMILES	FXN GAA850 act	UPR CHOP act	CHOP inh	XBP1 UPR activ
Oc1ccccc1C1Nc2cccc3cccc(c23)N1	3	-1	26	6
Cc1nc(NC(=O)/C=C/c2ccccc2)sc1C(=O)Nc1ccccc1	-5	2	92*	-1
Cc1nn(C(=O)c2ccco2)c(C)c1Sc1ccccc1	-1	1	93*	-6
CCC(C)Sc1nnc(CNC(=O)C23CC4CC(CC(C4)C2)C3)n1C1CCCCC1 (centres undefined)	2	0	95*	-2
O=C1c2cccc3cccc(c23)C(=O)N1c1ccc(O)cc1	1	2	·	0
CCn1c(CN2CCC(C)CC2)nc2cc(S(=O)(=O)N3CCCCC3)ccc21	-2	·	·	·
S=C(NCCCN1CCOCC1)N1CCN(c2nc(-c3ccc(Cl)cc3)cs2)CC1	-1	7	88*	28
CCc1nc2ccc(C(=O)Nc3cccc(OC)c3)cn2c1N(CC)Cc1cccc(Br)c1	-1	·	·	·
C=C1C(=O)O[C@H]2[C@H]1[C@@H](O)CC(=C)[C@@H]1CC(=O)[C@@H](C)[C@H]21	9.3*	5	·	-5
N#Cc1c(-c2ccco2)cc(-c2ccc(F)cc2)nc1N	5	1	42	-4
O=C(CCN1C(=O)C2C3C=CC(C3)C2C1=O)N1CC(=O)N(CCc2ccccc2)C(=O)C1 (centres undefined)	0	4	4	-1
Fc1ccccc1N1CCN(Cc2nc(-c3ccccc3)no2)CC1	-1	1	86*	-2
CCN1CCCC1CNC(=O)c1cc2c(C)nc3ccccc3c2o1 (centres undefined)	1	1	·	0
NC(=O)NC(Cc1ccccc1)c1ccccc1 (centres undefined)	0	-1	-13	-1
Cc1cc(OCc2nc(-c3cccnc3)no2)c(C)cc1Br	-1	3	86*	5
CC1=C(OC(=O)c2ccccc2)C(C)(C)C(c2ccccc2)OC1=O (centres undefined)	3	-1	81*	-5
Oc1ccccc1C(Nc1nccs1)c1ccc2cccnc2c1O (centres undefined)	-7	0	71*	2
Cc1cccc(NC(=O)c2ccccc2NC(=O)C2CCCCC2)c1C	1	-2	78*	-4
COc1ccc(C)cc1NC(=O)c1cc2ccccc2o1	5	1	71*	4
OC(c1ccc(Cl)cc1)c1ncc(-c2cccc(F)c2)[nH]1 (centres undefined)	0	·	·	·
COc1ccc(Nc2nc(Cl)nc(Nc3ccc(OC)cc3)n2)cc1	1	1	71*	1
Cn1/c(=N/N=C/c2ccc([N+](=O)[O-])cc2)sc2ccccc21	·	·	-19	·
CNc1sc(C(=O)c2ccc(F)cc2)c(N)c1-c1nc2ccccc2s1	3	4	84*	4
O=C(COC(=O)c1ccccc1C(=O)c1ccc(Cl)c([N+](=O)[O-])c1)NC1CC1	2	19	106*	-4
CCOC(=O)Cn1nnc2c(sc3nc4c(c(-c5ccc(Cl)cc5)c32)CCC4)c1=O	1	2	-28	5
SMILES	FXN GAA850 act	UPR CHOP act	CHOP inh	XBP1 UPR activ
COc1ccc(Cl)c(-c2cc(C(=O)Nc3ccc(F)cc3)[nH]n2)c1	4	·	·	·
COc1cc2c(cc1OC)C1CCc3cc4c(cc3C1N=C2)OCO4 (centres undefined)	2	·	·	·
COc1ccc(OCC(O)CN2CCC(CN3C(=O)c4cccc5cccc(c45)C3=O)CC2)cc1 (centres undefined)	3	1	·	0
COC(=O)c1c(NC(C)=O)sc(C)c1C	0	1	12	-3
Cc1ccccc1S(=O)(=O)c1c(C)cc(C)n(CC(C)C)c1=O	2	0	86*	0
CCOC(=O)c1cccc(Nc2nc(-c3cccnc3)nc3ccccc23)c1	-2	10	77*	19
N#C/C(=C/c1ccc(-c2ccc(S(N)(=O)=O)cc2)o1)c1nc2ccccc2s1	7	10	89*	2
Cc1ccc(Cn2c(=O)n(CCC(=O)NCc3ccc4c(c3)OCO4)c(=O)c3ccccc32)cc1	1	2	95*	0
CCc1nc2ccc(C(=O)NCCOc3ccc(OC)cc3)cn2c1N(C=O)Cc1ccc(OC)cc1	-2	·	·	·
COC(=O)c1cc(Cl)c(NC(=O)/C=C/c2ccc(Cl)cc2Cl)cc1OC	-1	0	84*	-2
O=c1[nH]ncc(N/N=C\c2cccnc2)c1Cl	0	0	-20	0
c1ccc(NC2=Nc3cccc4cccc2c34)cc1	3	1	34	1
N#Cc1nc(COc2ccc(Cl)cc2)oc1NCc1ccc2c(c1)OCO2	1	3	73*	-2
Cn1c(NCCOc2ccccc2Cl)nc2cc(-c3ccc(F)cc3)sc2c1=O	-1	·	·	·
Cc1nc(C)c(-c2csc(Nc3cccc(O)c3)n2)s1	1	4	18	12
COc1ccc(C2SCC(=O)N2Cc2ccccc2)cc1 (centres undefined)	0	1	·	-3
COc1ccc(C(C)(O)c2nc(-c3ccccc3C)cs2)cc1 (centres undefined)	-5	·	·	·
O=C(Nc1ccccc1)c1cc(C2CCCCN2S(=O)(=O)c2ccccc2)on1 (centres undefined)	3	·	·	·
CCC(C(=O)Nc1ccccc1OC)n1c(C(=O)OC)cc2ccsc21 (centres undefined)	0	-2	81*	-6
COc1ccc(-c2ccccc2)cc1NC(=O)[C@@H]1O[C@H](CO)[C@H](O)[C@H](O)[C@H]1O	0	·	·	·
O=C(Nc1ncc(Cc2ccc(SC(F)F)cc2)s1)c1ccc(OC(F)F)cc1	-4	3	72*	14
COC(=O)C(C)Oc1ccc(-c2nccc(-c3cccs3)n2)cc1 (centres undefined)	1	7	91*	0
CCCNS(=O)(=O)c1ccc(Oc2ncc(C(F)(F)F)cc2Cl)cc1	0	0	74*	4
C(=C\c1nccc2c1[nH]c1ccccc12)/c1ccccc1	0	5	4	-1
O=C(COc1ccccc1-c1ccccc1)N/N=C/c1ccccn1	-1	-1	77*	3
SMILES	FXN GAA850 act	UPR CHOP act	CHOP inh	XBP1 UPR activ
COc1ccc(-c2ccc3[nH]c4c(c3c2)CCN2C(=O)[C@@H]([C@H](C)O)[C@@H](N(C)C(=O)Nc3ccc(F)cc3)C[C@@H]42)cc1	1	·	·	·
CC1CCCC(NC(=S)NC(=O)c2ccccc2Br)C1C (centres undefined)	2	-1	89*	-2
Cc1cc(=O)[nH]c(SCC(=O)N2CCN(C(c3ccccc3)c3ccccc3)CC2)n1	-1	-1	74*	0
CN(C)CCOC(=O)C12CC3(C)CC(C)(CC(C)(C3)C1)C2	0	0	94*	-2
CCOC(=O)/C=C/C(=O)Nc1ccc(S(=O)(=O)Nc2c(C)cc(C)cc2C)cc1	5	1	34	0
CC(=O)N1CCOC12CCN(Cc1ccccc1)CC2	0	·	·	·
COc1ccc(/C=N/NC(=O)c2ccc(COc3ccccc3Cl)o2)cc1	2	2	44	0
